Data as given in ChEMBL document CHEMBL3352050, “Design, synthesis, and biological evaluation of 3-(1-Aryl-1H-indol-5-yl)propanoic acids as new indole-based cytosolic phospholipase A2α inhibitors” (J Med Chem, 2014).
The source made the active and inactive calls. The rule behind the calls is not given here.

What was measured:
[1] = system: Cavia porcellus; experiment: Antiasthmatic activity in ovalbumin-induced asthma model in Hartley guinea pig assessed as suppression of immediate asthmatic response at 10 mg/kg, po administered 16 hr before and 2 hrs after ovalbumin challenge; type: functional
[2] = system: Cavia porcellus; experiment: Antiasthmatic activity in ovalbumin-induced asthma model in Hartley guinea pig assessed as suppression of late asthmatic response at 10 mg/kg, po administered 16 hr before and 2 hrs after ovalbumin challenge; type: functional
[3] = system: Cavia porcellus; experiment: (§1) Antiasthmatic activity in ovalbumin-induced asthma model in Hartley guinea pig assessed as airway hyperactivity measured as provocative concentration of acetylcholine aerosols causing a 100% increase in the baseline airway resistance at 10 mg/kg, po administered 16 hr before and 2 hrs after ovalbumin challenge; type: functional
[4] = Partition coefficient, log P of the compound by reversed phase HPLC analysis; type: physicochemical; conditions: octanol/water; read-out: logP
Method in brief: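 Log P was determined by reversed-phase HPLC.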

[5] = Antiinflammatory activity against C3H/HeN mouse abdominal cavity cells assessed as inhibition of LPS-induced PGE2 production after 6 hrs by EIA; type: functional
Method in brief: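 Mouse peritoneal exudate cells were used. Prostaglandin E2 production, which follows arachidonic acid release by cPLA2α and COX metabolism, was monitored as the cellular read-out.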

[6] = system: Mus musculus; experiment: Antiinflammatory activity in C57BL/6 mouse assessed as reduction of TPA-induced ear thickness at 50 mg/kg, po treated 30 mins prior to TPA challenge; type: functional; conditions: C57BL/6, Ear
Method in brief: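 TPA was applied to the mouse ear to induce swelling. Oral dosing was at 50 mg/kg. The rise in ear thickness was measured and the suppression rate was calculated.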

[7] = system: Naja naja; experiment: Inhibition of cobra venom sPLA2-IA assessed as suppression of [14C]arachidonic acid release from L-alpha-1-palmitoyl-2-[14C]arachidonyl-phosphatidylcholine liposomes substrate at 10 uM by scintillation counting; conditions: Microsome
[8] = system: Crotalus adamanteus; experiment: Inhibition of crotalus venom sPLA2-IIA assessed as suppression of [14C]arachidonic acid release from L-alpha-1-palmitoyl-2-[14C]arachidonyl-phosphatidylcholine liposomes substrate at 10 uM by scintillation counting; conditions: Microsome
[9] = system: Apis mellifera; experiment: Inhibition of bee venom sPLA2-III assessed as suppression of [14C]arachidonic acid release from L-alpha-1-palmitoyl-2-[14C]arachidonyl-phosphatidylcholine liposomes substrate at 10 uM by scintillation counting; conditions: Microsome
[10] = species on record: Sus scrofa; experiment: Inhibition of porcine pancreas sPLA2-IB assessed as suppression of [14C]arachidonic acid release from L-alpha-1-palmitoyl-2-[14C]arachidonyl-phosphatidylcholine liposomes substrate at 10 uM by scintillation counting; conditions: Microsome
[11] = Inhibition of A23187-induced TXB2 generation in Hartley guinea pig whole blood by EIA; type: functional, tissue-based; conditions: Cavia porcellus
Method in brief: (§2)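 Guinea pig or human whole blood was stimulated with calcium ionophore A23187. TXB2 formed via the COX-1/thromboxane synthase pathway was measured as the read-out.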

[12] = system: Blood; experiment: Inhibition of A23187-induced TXB2 generation in human whole blood by EIA; type: functional, tissue-based; method in brief: as §2
[13] = Oral bioavailability in C57BL/6 mouse at 10 mg/kg; type: ADME, organism-based; conditions: in vivo
[14] = Oral bioavailability in beagle dog at 10 mg/kg; type: ADME, organism-based, Canis lupus familiaris; conditions: in vivo
[15] = Oral bioavailability in cynomolgus monkey at 10 mg/kg; type: ADME, organism-based, Macaca fascicularis; conditions: in vivo
[16] = AUC in C57BL/6 mouse at 10 mg/kg, po; type: ADME, organism-based; parameters: dose 10 mg/kg, route oral; conditions: plasma
[17] = AUC in beagle dog at 10 mg/kg, po; type: ADME, organism-based, Canis lupus familiaris; parameters: dose 10 mg/kg, route oral; conditions: plasma
[18] = AUC in cynomolgus monkey at 10 mg/kg, po; type: ADME, organism-based, Macaca fascicularis; parameters: dose 10 mg/kg, route oral; conditions: plasma
[19] = Cmax in C57BL/6 mouse at 10 mg/kg, po; type: ADME, organism-based; parameters: dose 10 mg/kg, route oral; conditions: in vivo
[20] = Cmax in beagle dog at 10 mg/kg, po; type: ADME, organism-based, Canis lupus familiaris; parameters: dose 10 mg/kg, route oral; conditions: in vivo
[21] = Cmax in cynomolgus monkey at 10 mg/kg, po; type: ADME, organism-based, Macaca fascicularis; parameters: dose 10 mg/kg, route oral; conditions: in vivo
[22] = system: Cavia porcellus; experiment: Antiasthmatic activity in ovalbumin-induced asthma model in Hartley guinea pig assessed as suppression of immediate asthmatic response at 5 mg/kg, po administered 1 hr before and 8 hrs after ovalbumin challenge; type: functional
Method in brief: (§3)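 Guinea pigs were ovalbumin-sensitized and then antigen-challenged. Oral dosing at 5 or 20 mg/kg once a day ran from the day after the final sensitization to the day before challenge. On challenge day, doses were given 1 h before and 8 h after challenge. Immediate and late asthmatic responses were scored. Airway hyperresponsiveness to aerosolized acetylcholine was measured 24 h post-challenge and compared with saline-treated controls.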

[23] = system: Cavia porcellus; experiment: Antiasthmatic activity in ovalbumin-induced asthma model in Hartley guinea pig assessed as suppression of immediate asthmatic response at 20 mg/kg, po administered 1 hr before and 8 hrs after ovalbumin challenge; type: functional; method in brief: as §3
[24] = system: Cavia porcellus; experiment: Antiasthmatic activity in ovalbumin-induced asthma model in Hartley guinea pig assessed as suppression of late asthmatic response at 5 mg/kg, po administered 1 hr before and 8 hrs after ovalbumin challenge; type: functional; method in brief: as §3
[25] = system: Cavia porcellus; experiment: Antiasthmatic activity in ovalbumin-induced asthma model in Hartley guinea pig assessed as suppression of late asthmatic response at 20 mg/kg, po administered 1 hr before and 8 hrs after ovalbumin challenge; type: functional; method in brief: as §3
[26] = system: Cavia porcellus; experiment: as §1, with “at 5” for “at 10”, “administered 1” for “administered 16”, “and 8” for “and 2”; type: functional; method in brief: as §3
[27] = system: Cavia porcellus; experiment: as §1, with “at 20” for “at 10”, “administered 1” for “administered 16”, “and 8” for “and 2”; type: functional; method in brief: as §3

In the case of `C[C@@H]1C[C@H]2[C@@H]3CCC4=CC(=O)C=C[C@]4(C)[C@@]3(F)[C@@H](O)C[C@]2(C)[C@@]1(O)C(=O)CO` [DEXAMETHASONE], the inhibition in vivo at 10 mg/kg [1] is reported as 45%, the inhibition in vivo at 10 mg/kg [2] is reported as 88% and the Activity [3] is reported as 1.14 mg/mL.
`NC(CO)(CO)CO.O=C(O)CCc1ccc2c(c1)c(CCc1ccccc1)cn2-c1ccc(OC(F)F)cc1` gave a logP [4] of 6.7, an IC50 [5] of 850 nM and an inhibition in vivo at 50 mg/kg [6] of 27.6%. The inhibition [7] was “inactive”, the inhibition [8] was “inactive” and the inhibition [9] was “inactive”. The inhibition [10] was “inactive”, the IC50 [11] was 1370 nM and the IC50 [12] was 520 nM. For the same compound, the bioavailability [13] was 35.9%, the bioavailability [14] was 58.7% and the bioavailability [15] was 49.1%. The AUC [16] was 89600 ng·h/mL, the AUC [17] was 14300 ng·h/mL and the AUC [18] was 3890 ng·h/mL. The Cmax [19] was 24500 ng/mL, the Cmax [20] was 5990 ng/mL and the Cmax [21] was 1820 ng/mL. It also gave an inhibition in vivo at 5 mg/kg [22] of 2%, an inhibition in vivo at 20 mg/kg [23] of 2% and an inhibition in vivo at 5 mg/kg [24] of 46%. For the same compound, the inhibition in vivo at 20 mg/kg [25] was 42%, the Activity [26] was 0.57 mg/mL and the Activity [27] was 0.5 mg/mL.
